Experimental data taken from ChEMBL document CHEMBL4177755, “Combating Drug-Resistant Fungi with Novel Imperfectly Amphipathic Palindromic Peptides” (J Med Chem, 2018).

Tests used:
Escherichia coli [1] = assay: Antibacterial activity against Escherichia coli ATCC 25922 after 24 hrs; format: functional; conditions: ATCC 25922, 24 h
Procedure, shortened: (§1)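 Broth microdilution. Mid-log bacteria in MHB at a final (0.5−1) × 10^5 CFU/mL were mixed with equal volumes of peptide serially diluted in 0.2% BSA. Plates were incubated 24 h at 37 °C and read at A492. MIC is the lowest concentration inhibiting 95% of growth. Each test was repeated at least 3 times.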

[2] = Antibacterial activity against Salmonella pullorum ATCC 7913 after 24 hrs; format: functional, Salmonella enterica subsp. enterica serovar Pullorum; conditions: Salmonella enterica, ATCC 7913, 24 h; procedure, shortened: as §1
Staphylococcus aureus [3] = assay: Antibacterial activity against Staphylococcus aureus ATCC 29213 after 24 hrs; format: functional; conditions: ATCC 29213, 24 h
Procedure, shortened: (§2)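 Modified NCCLS broth microdilution. Mid-log bacteria at (0.5−1) × 10^5 CFU/mL in MHB were mixed 1:1 with peptide serially diluted in 0.2% BSA and incubated 24 h at 37 °C. Absorbance was read at 492 nm; MIC is the lowest concentration inhibiting 95% of growth. At least 3 repeats.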

Staphylococcus aureus [4] = assay: Antibacterial activity against methicillin-resistant Staphylococcus aureus ATCC 4330 after 24 hrs; format: functional; conditions: ATCC 4330, 24 h; procedure, shortened: as §2
[5] = tested on: Staphylococcus epidermidis; assay: Antibacterial activity against Staphylococcus epidermidis ATCC 12228 after 24 hrs; format: functional; conditions: ATCC 12228, 24 h; procedure, shortened: as §1
Escherichia coli [6] = assay: Bactericidal activity against Escherichia coli ATCC 25922; format: functional; conditions: read-out: MBC99.9
Procedure, shortened: (§3)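 Wells from the 24 h, 37 °C MHB microdilution plates (bacteria at a final (0.5−1) × 10^5 CFU/mL; peptide diluted in 0.2% BSA) were plated on agar and incubated overnight. MBC is the lowest concentration killing >99.9% of cells. Each test was reproduced at least 3 times.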

Escherichia coli [7] = assay: Bactericidal activity against Escherichia coli 1005; format: functional; conditions: read-out: MBC99.9; procedure, shortened: as §3
Salmonella typhimurium = assay: Bactericidal activity against Salmonella typhimurium ATCC 14028; format: functional, Salmonella enterica subsp. enterica serovar Typhimurium; conditions: Salmonella enterica, read-out: MBC99.9; procedure, shortened: as §3
Staphylococcus aureus [8] = assay: Bactericidal activity against Staphylococcus aureus ATCC 29213; format: functional; conditions: read-out: MBC99.9; procedure, shortened: as §3
Staphylococcus aureus [9] = assay: Bactericidal activity against methicillin-resistant Staphylococcus aureus ATCC 4330; format: functional; conditions: read-out: MBC99.9
Procedure, shortened: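 Bacteria at (0.5−1) × 10^5 CFU/mL in MHB were exposed to serially diluted peptide (0.2% BSA) for 24 h at 37 °C, then 50 μL aliquots were plated on agar overnight. MBC is the lowest concentration killing >99.9% of cells. At least 3 repeats.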

[10] = tested on: Staphylococcus epidermidis; assay: Bactericidal activity against Staphylococcus epidermidis ATCC 12228; format: functional; conditions: read-out: MBC99.9; procedure, shortened: as §3
Staphylococcus aureus [11] = assay: Bactericidal activity against Staphylococcus aureus ATCC 25923; format: functional; conditions: read-out: MBC99.9; procedure, shortened: as §3
Candida albicans [12] = assay: Antifungal activity against Candida albicans cgmcc 2.2086 after 48 hrs by broth microdilution method; format: functional; conditions: cgmcc 2.2086, 48 h
Procedure, shortened: (§4)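 Modified CLSI M27-A2 broth microdilution. Yeast at (0.5−1) × 10^3 CFU/mL in MOPS-buffered RPMI 1640 was mixed 1:1 with peptide serially diluted in 0.2% BSA and incubated 48 h at 28 °C. Absorbance was read at 492 nm; MIC is the lowest concentration inhibiting 95% of growth. Triplicate, three biological replicates.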

Candida albicans [13] = assay: Antifungal activity against Candida albicans isolated from alveolar fluid after 48 hrs by broth microdilution method; format: functional; procedure, shortened: as §4
Candida albicans [14] = assay: Antifungal activity against fluconazole-resistant Candida albicans 56214 after 48 hrs by broth microdilution method; format: functional; conditions: Candida albicans, 56214, 48 h; procedure, shortened: as §4
Candida albicans [15] = assay: Antifungal activity against Candida albicans 14936 after 48 hrs by broth microdilution method; format: functional; conditions: Candida albicans, 14936, 48 h; procedure, shortened: as §4
Candida tropicalis = assay: Antifungal activity against Candida tropicalis cgmcc 2.1975 after 48 hrs by broth microdilution method; format: functional; conditions: cgmcc 2.1975, 48 h
Procedure, shortened: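 Modified CLSI M27-A2 broth microdilution. Yeast were suspended in MOPS-buffered RPMI 1640 at a final (0.5−1) × 10^3 CFU/mL and mixed 1:1 with peptide serially diluted in 0.2% BSA. Plates were incubated 48 h at 28 °C and read at A492. MIC is the lowest concentration giving 95% inhibition. Run in triplicate with three biological replicates.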

Candida albicans [16] = assay: Fungicidal activity against Candida albicans SP3903 after 96 hrs; format: functional; conditions: SP3903, 96 h, read-out: MFC99.9
Procedure, shortened: (§5)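 After the 48 h, 28 °C broth microdilution in MOPS-buffered RPMI 1640 (inoculum (0.5−1) × 10^3 CFU/mL), 50 μL from each well was plated on YM agar for a further 48 h at 28 °C. MFC is the lowest concentration killing at least 99.9% of cells. Triplicate, three biological replicates.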

Candida albicans [17] = assay: Fungicidal activity against Candida albicans SP3902 after 96 hrs; format: functional; conditions: SP3902, 96 h, read-out: MFC99.9; procedure, shortened: as §5
Candida albicans [18] = assay: Fungicidal activity against fluconazole-resistant Candida albicans 56452 after 96 hrs; format: functional; conditions: Candida albicans, 56452, 96 h; read-out: MFC99.9; procedure, shortened: as §5
Candida albicans [19] = assay: Fungicidal activity against Candida albicans 14936 after 96 hrs; format: functional; conditions: Candida albicans, 14936, 96 h; read-out: MFC99.9; procedure, shortened: as §5
Pichia kudriavzevii = assay: Fungicidal activity against Candida krusei cgmcc 2.1857 after 96 hrs; format: functional; conditions: cgmcc 2.1857, 96 h, read-out: MFC99.9
Procedure, shortened: (§6)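 Wells from the 48 h, 28 °C RPMI 1640/MOPS microdilution plates were plated on YM agar and incubated a further 48 h at 28 °C. MFC is the lowest concentration killing at least 99.9% of cells. Run in triplicate with three biological replicates.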

Candida parapsilosis = assay: Fungicidal activity against Candida parapsilosis cgmcc 2.3989 after 96 hrs; format: functional; conditions: Lodderomyces parapsilosis, cgmcc 2.3989, 96 h; read-out: MFC99.9; procedure, shortened: as §6
Escherichia coli [20] = assay: Antibacterial activity against Escherichia coli ATCC 25922 after 18 hrs in presence of NaCl by broth dilution method; format: functional; conditions: ATCC 25922, 18 h
Escherichia coli [21] = assay: Antibacterial activity against Escherichia coli ATCC 25922 after 18 hrs in presence of NH4Cl by broth dilution method; format: functional; conditions: ATCC 25922, 18 h
Escherichia coli [22] = assay: Antibacterial activity against Escherichia coli ATCC 25922 after 18 hrs in presence of ZnCl2 by broth dilution method; format: functional; conditions: ATCC 25922, 18 h
Escherichia coli [23] = assay: Antibacterial activity against Escherichia coli ATCC 25922 after 18 hrs in presence of FeCl3 by broth dilution method; format: functional; conditions: ATCC 25922, 18 h
Candida albicans [24] = assay: Antifungal activity against Candida albicans cgmcc 2.2086 in presence of KCl by broth dilution method; format: functional
Candida albicans [25] = assay: Antifungal activity against Candida albicans cgmcc 2.2086 in presence of NH4Cl by broth dilution method; format: functional
Candida albicans [26] = assay: Antifungal activity against Candida albicans cgmcc 2.2086 in presence of MgCl2 by broth dilution method; format: functional
Candida albicans [27] = assay: Antifungal activity against Candida albicans cgmcc 2.2086 in presence of CaCl2 by broth dilution method; format: functional
Candida albicans [28] = assay: Antifungal activity against Candida albicans cgmcc 2.2086 in presence of ZnCl2 by broth dilution method; format: functional
Candida albicans [29] = assay: Antifungal activity against Candida albicans cgmcc 2.2086 in presence of FeCl3 by broth dilution method; format: functional
Candida albicans [30] = assay: Fungicidal activity against Candida albicans 58288 after 96 hrs; format: functional; conditions: Candida albicans, 58288, 96 h; read-out: MFC99.9; procedure, shortened: as §5

Row | Substance | MIC95 (Escherichia coli [1]) [µM] | MIC95 [2] [µM] | MIC95 (Staphylococcus aureus [3]) [µM] | MIC95 (Staphylococcus aureus [4]) [µM] | MIC95 [5] [µM] | MBC (Escherichia coli [6]) [µM] | MBC (Escherichia coli [7]) [µM] | MBC (Salmonella typhimurium) [µM] | MBC (Staphylococcus aureus [8]) [µM] | MBC (Staphylococcus aureus [9]) [µM] | MBC [10] [µM] | MBC (Staphylococcus aureus [11]) [µM] | MIC95 (Candida albicans [12]) [µM] | MIC95 (Candida albicans [13]) [µM] | MIC95 (Candida albicans [14]) [µM] | MIC95 (Candida albicans [15]) [µM] | MIC95 (Candida tropicalis) [µM] | MFC (Candida albicans [16]) [µM] | MFC (Candida albicans [17]) [µM] | MFC (Candida albicans [18]) [µM] | also measured
1 | H-RFFRRFRRFFR-NH2 | 8 | 4 | 8 | 4 | 4 | 8 | 8 | 8 | 16 | 8 | 4 | 8 | 8 | 8 | 8 | 8 | 2 | 4 | 8 | 8 | MFC (Candida albicans [19]): 16 µM; MFC (Pichia kudriavzevii): 4 µM; MFC (Candida parapsilosis): > 64 µM; MIC (Escherichia coli [20]): 8 µM; MIC (Escherichia coli [21]): 4 µM; MIC (Escherichia coli [22]): 8 µM; MIC (Escherichia coli [23]): 8 µM; MIC (Candida albicans [24]): 16 µM; MIC (Candida albicans [25]): 4 µM; MIC (Candida albicans [26]): 8 µM; MIC (Candida albicans [27]): 64 µM; MIC (Candida albicans [28]): 8 µM; MIC (Candida albicans [29]): 8 µM; MFC (Candida albicans [30]): 16 µM
2 | H-RFRFFFRFR-NH2 | 4 | 2 | 4 | 4 | 4 | 8 | 8 | 8 | 8 | 4 | 8 | 8 | 8 | 8 | 8 | 8 | 2 | 4 | 4 | 4 | MFC (Candida albicans [19]): 8 µM; MFC (Pichia kudriavzevii): 4 µM; MFC (Candida parapsilosis): 32 µM; MIC (Escherichia coli [20]): 4 µM; MIC (Escherichia coli [21]): 4 µM; MIC (Escherichia coli [22]): 4 µM; MIC (Escherichia coli [23]): 4 µM; MIC (Candida albicans [24]): 32 µM; MIC (Candida albicans [25]): 8 µM; MIC (Candida albicans [26]): 16 µM; MIC (Candida albicans [27]): 64 µM; MIC (Candida albicans [28]): 8 µM; MIC (Candida albicans [29]): 8 µM; MFC (Candida albicans [30]): 16 µM
3 | H-RIIRRIRRIIR-NH2 | 16 | 16 | 64 | 16 | 16 | 32 | 8 | 32 | > 64 | 16 | 32 | 64 | 16 | 16 | 8 | 8 | 1 | 4 | 16 | 8 | MFC (Candida albicans [19]): 8 µM; MFC (Pichia kudriavzevii): 8 µM; MFC (Candida parapsilosis): > 64 µM; MIC (Escherichia coli [20]): 16 µM; MIC (Escherichia coli [21]): 16 µM; MIC (Escherichia coli [22]): 16 µM; MIC (Escherichia coli [23]): 16 µM; MIC (Candida albicans [24]): 64 µM; MIC (Candida albicans [25]): 16 µM; MIC (Candida albicans [26]): 32 µM; MIC (Candida albicans [27]): 64 µM; MIC (Candida albicans [28]): 64 µM; MIC (Candida albicans [29]): 16 µM; MFC (Candida albicans [30]): 16 µM
4 | H-RIRIIIRIR-NH2 | 8 | 4 | 4 | 4 | 4 | 8 | 8 | 8 | 8 | 4 | 8 | 8 | 4 | 4 | 2 | 2 | 2 | 8 | 2 | 4 | MFC (Candida albicans [19]): 2 µM; MFC (Pichia kudriavzevii): 4 µM; MFC (Candida parapsilosis): 16 µM; MIC (Escherichia coli [20]): 8 µM; MIC (Escherichia coli [21]): 4 µM; MIC (Escherichia coli [22]): 8 µM; MIC (Escherichia coli [23]): 8 µM; MIC (Candida albicans [24]): 4 µM; MIC (Candida albicans [25]): 4 µM; MIC (Candida albicans [26]): 4 µM; MIC (Candida albicans [27]): 32 µM; MIC (Candida albicans [28]): 4 µM; MIC (Candida albicans [29]): 4 µM; MFC (Candida albicans [30]): 4 µM
